A selection: hits, their analogues and other compounds. The true share with any hit is near 1.9%.
N-glyco inh: blocks N-linked glycosylation in D54 reporter cells; D54 ERlucT glycosylation luciferase reporter, 24 h; percent of 100 nM tunicamycin response; 360,000 tested, 0.23% active; AID 588692; reporter increase, % at 12.5 µM;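 active means mean luciferase reporter signal, scaled so untreated is 0 and the glycosylation-blocking control 100, at or above a set limit in every replicate; inconclusive means mean reaches the limit but not every replicate does; inactive means mean below the limit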;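 further: luciferase carries N-glycosylation sites so blocking glycosylation raises the light; 0% = median of neutral control wells and 100% = median of 100 nM tunicamycin wells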
PglD DTNB: inhibitors of Campylobacter jejuni PglD acetyltransferase | inhibition, % at 12.5 µM | AID 602405 | 360,000 tested, 0.098% active | purified PglD enzyme, DTNB colorimetric CoA detection; in the data active means inhibition above about 16%, passing the limit was not always enough; inconclusive means no clear call, values can overlap the other calls
SR-BI HDL uptake: mouse SR-BI HDL lipid transfer inhibition; ldlA[mSR-BI] CHO cells, DiI-HDL uptake fluorescence, 3 h; Q61009; inhibition, % at 12.5 µM; 320,000 tested, 0.96% active; AID 488896;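 active means mean replicate inhibition of at least 70% and a set share of replicates each scoring 70 or more; inconclusive means meets just one of the two criteria; inactive means fails both criteria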;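 further: 0% = median of neutral control wells and 100% = median of positive control wells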
Target sequence (Q61009 whole entry, looked up): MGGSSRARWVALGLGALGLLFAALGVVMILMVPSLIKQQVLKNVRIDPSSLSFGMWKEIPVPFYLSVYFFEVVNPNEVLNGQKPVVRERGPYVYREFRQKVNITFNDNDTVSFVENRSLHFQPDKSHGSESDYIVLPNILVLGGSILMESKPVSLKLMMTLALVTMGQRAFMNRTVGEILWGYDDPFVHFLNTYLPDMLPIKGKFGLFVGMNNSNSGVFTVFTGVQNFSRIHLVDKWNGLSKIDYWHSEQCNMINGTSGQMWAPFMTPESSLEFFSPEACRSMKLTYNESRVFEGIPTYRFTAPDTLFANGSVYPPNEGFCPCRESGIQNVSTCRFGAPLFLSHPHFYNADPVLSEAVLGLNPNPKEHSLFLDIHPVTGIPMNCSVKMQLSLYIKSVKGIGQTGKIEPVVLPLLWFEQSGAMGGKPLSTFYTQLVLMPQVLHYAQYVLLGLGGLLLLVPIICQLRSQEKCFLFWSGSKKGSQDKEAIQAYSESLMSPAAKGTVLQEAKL
Rtt109 HAT inh: C. albicans Rtt109 histone acetyltransferase inhibition; purified Rtt109/Vps75, ThioGlo CoA-SH fluorescence, 4 h; inhibition, % at 34.9 µM; 330,000 tested, 0.16% active; AID 540336;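 active means inhibition of at least 50% in every replicate; inconclusive means best replicate reaches 50% inhibition but some replicates fall short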
Env fusion inh: HIV envelope-mediated fusion inhibition | HeLa-JRFL Env/CEM21 cell fusion, luciferase | inhibition, % at 12.3 µM | 360,000 tested, 1.1% active | AID 651610;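 active means mean replicate inhibition score of at least 50 and every replicate individually at or above 50; inconclusive means only one of the two criteria met; inactive means mean below 50 and not all replicates reaching 50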;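 further: 0% = plate neutral controls and 100% = maraviroc near 300 nM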
SR-BI DiI-HDL act: SR-BI HDL lipid transfer activation; CHO ldlA[mSR-BI] cells, DiI-HDL uptake fluorescence, 3 h; 100 = double the neutral-control signal; activation, % at 12.5 µM; 320,000 tested, 0.096% active; AID 504775;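 active means mean replicate activation of at least 60% and every replicate at or above 60%; inconclusive means mean or all-replicate condition met, but not both; inactive means mean below 60% and not all replicates reaching 60%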;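 further: 0% = median plate neutral-control signal and 100% = twice that signal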
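Assay system: CHO ldlA[mSR-BI] cells, LDL receptor-null, SR-BI overexpressing; medium: Ham's F12 with 0.5% BSA, HEPES 25 mM, pH 7.4; also added: DiI-HDL 10 µg/mL; timing: 3 h uptake period with compound, 37 °C; signal: DiI fluorescence, bottom read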
The depositor's hits bear a star; i = inactive; ? = inconclusive; . = no result given; [ ] = dose if it differs, or a comment.

SMILES	N-glyco inh	PglD DTNB	SR-BI HDL uptake	Rtt109 HAT inh	Env fusion inh	SR-BI DiI-HDL act
O=C(NCCCN1CCOCC1)c1cc(-c2cccs2)on1	46*	0	-4	3	.	4
COCC#Cc1cnc2c(c1)C(=O)N([C@H](C)CO)C[C@H](C)[C@H](CN(C)C)O2	.	1	.	.	-107[16.7 µM]	.
O=C(C[C@H]1C=C[C@H](NC(=O)Nc2ccccc2F)[C@@H](CO)O1)NCc1ccc(F)cc1	.	-2	.	.	0[16.7 µM]	.
N#C/C(=C\c1ccc(N2CCOCC2)o1)c1nc2ccccc2[nH]1	-8	2	15	-31	.	-15
CCOC(=O)c1c(NC(=O)c2cccc(N3C(=O)CCC3=O)c2)sc(C)c1C	0	1	27	-6	-21	-27
CCn1c(=NC(=O)c2cccc(N3C(=O)CCC3=O)c2)sc2c(OC)ccc(OC)c21	3	0	91*	4	12	-91
C[C@H]1CN([C@@H](C)CO)C(=O)Cc2cc(NC(=O)Nc3ccccc3)ccc2O[C@@H]1CN(C)Cc1ccc(C(=O)O)cc1	.	0	.	.	.	.
COc1ccc(S(=O)(=O)N(C)C[C@@H]2Oc3ccc(NC(=O)Nc4ccc(C(F)(F)F)cc4)cc3C(=O)N([C@@H](C)CO)C[C@@H]2C)cc1	.	1	.	.	67*[16.7 µM]	.
O=C(Nc1ccc(N2CCCC2)c(Cl)c1)c1ccco1	-12	0	27	.	-180	-27
CN(C(=O)OC(C)(C)C)c1ccc(-c2nc3ccccc3s2)cc1	-20	4	40	4	57*	-40
COc1cc(C(=O)Nc2ccc(NC(=O)c3ccccc3)nc2)cc(OC)c1OC	0	4	54	-2	13	-54
C[C@H]1CN([C@@H](C)CO)C(=O)c2cc(C3=CCCCC3)cnc2O[C@H]1CN(C)C(=O)c1cccnc1	.	4	.	.	13[16.7 µM]	.
Cc1ccc(S(=O)(=O)N2CCC(C(=O)NNC(=O)c3ccccc3O)CC2)cc1C	-4	.	72*	-9	6	-72
C=CCSC(=C(C#N)C#N)c1cc2c([nH]1)CCCC2	40*	.	.	5	.	.
COc1ccc2[nH]c3c(N4CC(C)OC(C)C4)ncnc3c2c1 (centres undefined)	.	.	.	.	39	.
O=C(C[C@@H]1C[C@H]2c3cc(NS(=O)(=O)c4ccc(F)cc4)ccc3O[C@H]2[C@H](CO)O1)NC1CCCCC1	.	-1	.	.	22[16.7 µM]	.
Cc1sc(NC(=O)/C=C/c2ccc(C(C)C)cc2)c(C#N)c1C	-1	.	78*	-3	-8	-78
COc1ccc(-c2csc3ncnc(N4CCN(S(=O)(=O)c5ccc(C)cc5)CC4)c23)cc1	-12	.	-5	-4	63*	5
COCC(=O)Nc1ccc2c(c1)OC[C@@H](C)N(C(=O)c1ccncc1)C[C@@H](C)[C@H](OC)CN(C)C2=O	.	-2	.	.	-6[16.7 µM]	.
COc1cc(/C=N/N=C(N)N)ccc1OCc1ccccc1Cl	-6	.	48	69*	1	-48
COc1ccc(Nc2ncnc3sc(-c4ccccc4)cc23)cc1OC	-2	-3	93*	5	-12	-93
Cc1ccc(-c2nc(NC(=O)c3nn(C)cc3[N+](=O)[O-])sc2C)cc1C	-21	-3	74*	1	.	-74
COc1cccc(C(=O)Oc2c(Br)cc(Br)cc2/C=N/NC(=O)c2cc(C)[nH]n2)c1	-8	.	103*	3	45	-103
CCNC(=O)c1cccc(NC(=O)c2cc(C3CC3)nc3c2cnn3C(C)C)c1	1	-1	75*	2	-1	-75
Cc1noc(C)c1CSc1nc2ccccc2c(=O)n1-c1ccccc1	21	0	42	-5	.	-42
SMILES	N-glyco inh	PglD DTNB	SR-BI HDL uptake	Rtt109 HAT inh	Env fusion inh	SR-BI DiI-HDL act
Cc1cccc2c1N(C(=O)c1ccco1)C(C)(C)c1ssc(=S)c1-2	-1	6	-4	4	.	4
Cc1ccc(NC2=C(NC(=O)c3ccccc3)C(=O)c3ccccc3C2=O)cc1Cl	3	-1	79*	2	7	-79
CN1CCN(C(=O)C[C@@H]2C=C[C@@H](NC(=O)Nc3ccccc3F)[C@@H](CO)O2)CC1	.	5	.	.	-14[16.7 µM]	.
COc1ccccc1-c1cnc2c(c1)C(=O)N([C@H](C)CO)C[C@H](C)[C@H](CN(C)CC1CC1)O2	.	.	.	.	-15[16.7 µM]	.
CCCN1C[C@@H](C)[C@@H](OC)CN(C)C(=O)c2ccc(NC(=O)Nc3c(C)noc3C)cc2OC[C@@H]1C	.	0	.	.	-20[16.7 µM]	.
CCN(CC)S(=O)(=O)c1cccc(S(=O)(=O)c2cccc(S(=O)(=O)N(CC)CC)c2)c1	-3	-1	64	-6	79*	-64
C[C@@H]1CN([C@H](C)CO)C(=O)c2cc(NC(=O)Nc3cccc4ccccc34)ccc2O[C@@H]1CN(C)Cc1ccc(C(F)(F)F)cc1	.	2	.	.	74*[16.7 µM]	.
C[C@H]1CCCCO[C@@H](CN(C)C(=O)NC2CCCCC2)[C@@H](C)CN([C@@H](C)CO)C(=O)c2cc(NS(=O)(=O)c3ccc(F)cc3)ccc2O1	.	1	.	.	-184[16.7 µM]	.
C[C@@H]1CCCCO[C@H](CN(C)CC2CCCCC2)[C@H](C)CN([C@H](C)CO)C(=O)c2cc(NS(=O)(=O)c3ccccc3)ccc2O1	.	2	.	.	11[16.7 µM]	.
CCN(C[C@H]1N[C@@](C)(C(=O)OC)[C@H]2C(=O)N(Cc3ccccc3)C(=O)[C@@H]12)C(=O)Nc1ccc(F)cc1	0	-4	14	10	57*	-14
COc1ccc(Nc2nc(-c3ccccc3)nc3ccccc23)c(OC)c1	-1	6	76*	-3	1	-76
COc1c(F)c(F)c(C(=O)Nc2ccc(NC(=O)c3ccco3)cc2)c(F)c1F	-3	-3	74*	-1	.	-74
CCC(C)(C)NC(=O)C(c1ccc(OC)cc1)N(Cc1cccs1)C(=O)CCC(=O)Nc1cc(C)on1 (centres undefined)	-2	2	-10	15	.	10
COc1ccc2cc3c(N)nn(C(=O)Cc4c[nH]c5ccccc45)c3nc2c1	-14	.	2	0	90*	-2
CC(C)NC(=O)N(C)C[C@@H]1Oc2cc(C#C[C@H](C)O)ccc2S(=O)(=O)N([C@H](C)CO)C[C@H]1C	.	0	.	.	.	.
O=C1/C(=C/c2ccc(N3CCOCC3)o2)SC(=Nc2ccccc2)N1CCc1c[nH]c2ccccc12	1	-2	87*	0	.	-87
O=C(COc1ccc(/C=N/NC(=O)c2cc3ccccc3o2)cc1Cl)Nc1ccccc1	?	5	75*	5	.	-75
O=C(CNc1ccccc1)N/N=C/c1cc([N+](=O)[O-])ccc1N1CCCC1	1	3	73*	-1	.	-73
COc1ccc(NC(=O)N(C)C[C@@H]2Oc3c(NC(=O)C4CC4)cccc3C(=O)N([C@@H](C)CO)C[C@H]2C)cc1	.	-1	.	.	-7[16.7 µM]	.

Compound activity from PubChem BioAssay.
